Assay results taken from ChEMBL document CHEMBL3784997 (J Med Chem, 2016).

How the values were obtained:
[1] = biological target: T1, Adenosine receptor A1 (Homo sapiens) (UniProt P30542); test: Displacement of [3H]DPCPX from human Adenosine A1 receptor expressed in CHO cells at 1 uM after 60 mins; format: cell-based
T1 sequence (whole entry): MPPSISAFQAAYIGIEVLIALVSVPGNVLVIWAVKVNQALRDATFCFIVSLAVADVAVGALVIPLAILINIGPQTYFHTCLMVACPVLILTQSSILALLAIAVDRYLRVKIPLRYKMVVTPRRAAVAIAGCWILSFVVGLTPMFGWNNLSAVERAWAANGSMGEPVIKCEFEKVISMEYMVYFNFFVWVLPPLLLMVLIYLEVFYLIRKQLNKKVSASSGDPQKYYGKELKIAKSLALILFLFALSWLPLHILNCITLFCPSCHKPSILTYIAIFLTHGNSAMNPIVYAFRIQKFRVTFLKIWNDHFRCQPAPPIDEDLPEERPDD
In short: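 Competition binding on membranes from CHO cells expressing human A1, labelled with 2 nM [3H]DPCPX. Non-specific binding was defined with 10 µM R-PIA, and incubation was at 25 °C for 60 min. The value is percent inhibition of specific binding at 1 µM test compound (n = 2, average).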

[2] = biological target: Adenosine receptor A2a (Homo sapiens) (UniProt P29274); test: Displacement of [3H]ZM241385 from human Adenosine A2A receptor expressed in HeLa cells at 1 uM after 30 mins; format: cell-based
Sequence of Adenosine receptor A2a (Homo sapiens) (P29274 whole entry): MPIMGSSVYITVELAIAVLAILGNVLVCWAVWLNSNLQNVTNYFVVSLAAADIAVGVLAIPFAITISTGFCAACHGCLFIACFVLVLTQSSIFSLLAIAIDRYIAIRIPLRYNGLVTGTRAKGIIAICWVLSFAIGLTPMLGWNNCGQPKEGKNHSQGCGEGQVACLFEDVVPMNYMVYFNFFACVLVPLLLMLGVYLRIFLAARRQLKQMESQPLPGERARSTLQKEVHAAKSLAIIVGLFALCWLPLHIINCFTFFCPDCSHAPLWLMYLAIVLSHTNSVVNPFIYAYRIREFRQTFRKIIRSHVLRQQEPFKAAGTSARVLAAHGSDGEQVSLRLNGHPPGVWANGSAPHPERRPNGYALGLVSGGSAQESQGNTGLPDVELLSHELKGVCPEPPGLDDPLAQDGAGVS
In short: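 Membranes from HeLa cells expressing human A2A were labelled with 3 nM [3H]ZM241385, with non-specific binding defined by 50 µM NECA, and incubated at 25 °C for 30 min. The value is percent displacement of specific binding at 1 µM test compound (n = 2).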

[3] = biological target: T2, Adenosine receptor A2b (Homo sapiens) (UniProt P29275); test: Displacement of [3H]DPCPX from human Adenosine A2B receptor expressed in HEK293 cells at 1 uM after 30 mins; format: cell-based
T2 sequence (whole entry): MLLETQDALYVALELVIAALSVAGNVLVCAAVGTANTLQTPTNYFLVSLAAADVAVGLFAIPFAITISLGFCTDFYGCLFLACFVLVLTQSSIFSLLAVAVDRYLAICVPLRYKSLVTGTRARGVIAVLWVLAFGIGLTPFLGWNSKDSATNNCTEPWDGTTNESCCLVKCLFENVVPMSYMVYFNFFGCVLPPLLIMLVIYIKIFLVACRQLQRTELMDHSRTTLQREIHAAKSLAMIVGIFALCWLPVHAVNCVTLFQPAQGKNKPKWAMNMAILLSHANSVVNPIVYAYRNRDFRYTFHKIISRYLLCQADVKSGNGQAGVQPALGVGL
In short: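 Membranes from HEK-293 cells expressing human A2B were labelled with 35 nM [3H]DPCPX, with non-specific binding defined by 400 µM NECA, and incubated at 25 °C for 30 min.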

[4] = biological target: T3, Adenosine receptor A3 (Homo sapiens) (UniProt P0DMS8); test: Displacement of [3H]NECA from human Adenosine A3 receptor expressed in HeLa cells at 1 uM after 180 mins
T3 sequence (whole entry): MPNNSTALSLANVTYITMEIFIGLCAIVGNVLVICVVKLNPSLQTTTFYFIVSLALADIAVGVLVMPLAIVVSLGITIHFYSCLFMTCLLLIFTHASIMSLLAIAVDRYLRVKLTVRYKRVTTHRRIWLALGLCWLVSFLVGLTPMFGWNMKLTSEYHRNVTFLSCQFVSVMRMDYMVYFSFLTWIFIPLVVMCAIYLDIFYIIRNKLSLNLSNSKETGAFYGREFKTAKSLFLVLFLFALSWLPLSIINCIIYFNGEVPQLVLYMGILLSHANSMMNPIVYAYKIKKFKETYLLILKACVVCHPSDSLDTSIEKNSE

Adenosine receptor A2b = biological target: T4, Adenosine receptor A2b (Homo sapiens, UniProt P29275); test: Displacement of [3H]DPCPX from human Adenosine A2B receptor expressed in HEK293 cells after 30 mins; format: cell-based
T4 sequence (P29275 whole entry): T2 sequence (whole entry)

Row | SMILES | Activity [1] [%] | Activity [2] [%] | Activity [3] [%] | Activity [4] [%] | Ki (Adenosine receptor A2b) [nM]
1 | CC1=C(C(=O)OC(C)C)C(c2cccs2)CC(=O)N1 (racemic) | 2 | 1 | 3 | 22 | –
2 | O=C1NC2=C(C(=O)OC2)C(c2ccoc2)N1 (racemic) | 9 | 3 | 9 | 1 | –
3 | CC1=C(C(=O)OC(C)C)C(c2ccoc2)n2ncnc2N1 (racemic) | 2 | 2 | – | 20 | 350
4 | CCOC(=O)C1=C(C)NC(=O)NC1c1ccoc1 (centres undefined) | 21 | 39 | – | 1 | –
5 | CCN1CC2=C(C1=O)C(c1ccco1)NC(=O)N2 (racemic) | 7 | 7 | 17 | 20 | –
6 | CC1=C(C(=O)OC(C)C)C(c2ccsc2)n2ccnc2N1 (racemic) | 3 | 1 | – | 1 | 847
7 | O=C1NC2=C(C(=O)OC2)C(c2cccs2)N1 (racemic) | 1 | 1 | 10 | 1 | –
8 | CCOC(=O)C1=C(C)NC(=O)CC1c1ccco1 (racemic) | 22 | 13 | – | 24 | 2540
9 | CCOC(=O)C1=C(C)NC(=O)CC1c1ccoc1 (racemic) | 9 | 8 | 14 | 15 | –
10 | CCOC(=O)C1=C(C)NC(=O)CC1c1ccsc1 (racemic) | 1 | 4 | 12 | 13 | –
11 | CCOC(=O)C1=C(C)Nc2nccn2C1c1ccoc1 (racemic) | 2 | 1 | 12 | 3 | –
12 | CC1=C(C(=O)OC(C)C)C(c2ccco2)n2ccnc2N1 (racemic) | 3 | 4 | – | 2 | 85.6
13 | CC1=C(C(=O)OC(C)C)C(c2ccco2)NC(=O)N1 (centres undefined) | 20 | 30 | – | 1 | –
14 | CCOC(=O)C1=C(C)Nc2nccn2C1c1ccsc1 (racemic) | 1 | 3 | 10 | 2 | –
15 | CCOC(=O)C1=C(C)Nc2ncnn2C1c1ccsc1 (racemic) | 3 | 21 | – | 2 | 699
16 | CC1=C(C(=O)OC(C)C)C(c2ccoc2)n2ccnc2N1 (racemic) | 1 | 4 | – | 10 | 277
17 | CCOC(=O)C1=C(C)Nc2nc3ccccc3n2C1c1ccoc1 (racemic) | 7 | 11 | – | 1 | 20.6
18 | CCOC(=O)C1=C(C)NC(=O)CC1c1cccs1 (racemic) | 16 | 11 | 18 | 21 | –
19 | CC1=C(C(=O)OC(C)C)C(c2ccsc2)NC(=O)N1 (centres undefined) | 26 | 25 | – | 1 | –
20 | CCOC(=O)C1=C(C)NC(=O)NC1c1cccs1 (centres undefined) | 1 | 33 | 44 | 1 | –
21 | CCOC(=O)C1=C(C)Nc2ncnn2C1c1ccco1 (racemic) | 15 | 20 | 3 | 4 | –
22 | CCOC(=O)C1=C(C)Nc2nc3ccccc3n2C1c1ccsc1 (racemic) | 3 | 10 | – | 2 | 29.7
23 | CCOC(=O)C1=C(C)Nc2nccn2C1c1ccco1 (racemic) | 2 | 5 | – | 6 | 108

Row | SMILES | Activity [1] [%] | Activity [2] [%] | Activity [3] [%] | Activity [4] [%] | Ki (Adenosine receptor A2b) [nM]
24 | O=C1NC2=C(C(=O)OC2)C(c2ccco2)N1 (racemic) | 3 | 2 | 2 | 3 | –
25 | CC1=C(C(=O)OC(C)C)C(c2cccs2)n2ncnc2N1 (racemic) | 1 | 1 | 1 | 3 | –
26 | CC1=C(C(=O)OC(C)C)C(c2cccs2)n2c(nc3ccccc32)N1 (racemic) | 1 | 17 | – | 3 | 371
27 | CC1=C(C(=O)OC(C)C)C(c2ccsc2)n2c(nc3ccccc32)N1 (racemic) | 11 | 3 | – | 21 | 29.3
28 | CC1=C(C(=O)OC(C)C)C(c2ccsc2)CC(=O)N1 (racemic) | 4 | 3 | 21 | 20 | –
29 | CCOC(=O)C1=C(C)NC(=O)NC1c1ccco1 (centres undefined) | 18 | 41 | – | 2 | –
30 | CCN1CC2=C(C1=O)C(c1ccoc1)NC(=O)N2 (racemic) | 16 | 13 | 35 | 17 | –
31 | CC1=C(C(=O)OC(C)C)C(c2ccco2)CC(=O)N1 (racemic) | 14 | 14 | 15 | 31 | –
32 | CCOC(=O)C1=C(C)Nc2ncnn2C1c1cccs1 (racemic) | 1 | 2 | 15 | 15 | –
33 | CCN1CC2=C(C1=O)C(c1cccs1)NC(=O)N2 (racemic) | 12 | 2 | 28 | 21 | –
34 | CCN1CC2=C(C1=O)C(c1ccsc1)NC(=O)N2 (racemic) | 27 | 17 | 18 | 31 | –
35 | CC1=C(C(=O)OC(C)C)C(c2ccoc2)CC(=O)N1 (racemic) | 23 | 25 | 20 | 24 | –
36 | CC1=C(C(=O)OC(C)C)C(c2ccoc2)n2c(nc3ccccc32)N1 (racemic) | 12 | 22 | – | 2 | 11.4
37 | CC1=C(C(=O)OC(C)C)C(c2ccsc2)n2ncnc2N1 (racemic) | 3 | 2 | – | 5 | 817
38 | CCOC(=O)C1=C(C)NC(=O)NC1c1ccsc1 (centres undefined) | 22 | 39 | – | 24 | –
39 | CC1=C(C(=O)OC(C)C)C(c2ccoc2)NC(=O)N1 (centres undefined) | 25 | 26 | – | 3 | –
40 | CC1=C(C(=O)OC(C)C)C(c2cccs2)n2ccnc2N1 (racemic) | 3 | 3 | – | 5 | 728
41 | O=C1NC2=C(C(=O)OC2)C(c2ccsc2)N1 (racemic) | 13 | 3 | 8 | 2 | –
42 | CCOC(=O)C1=C(C)Nc2nc3ccccc3n2C1c1cccs1 (racemic) | 8 | 16 | – | 1 | 485
43 | CC1=C(C(=O)OC(C)C)C(c2cccs2)NC(=O)N1 (centres undefined) | 37 | 19 | 44 | 14 | –
44 | CCOC(=O)C1=C(C)Nc2ncnn2C1c1ccoc1 (racemic) | 2 | 1 | – | 4 | 602
45 | CCOC(=O)C1=C(C)Nc2nc3ccccc3n2C1c1ccco1 (racemic) | 5 | 14 | – | 1 | 12
